{"data": "Results collected from several papers", "effect on": "enzyme activity", "action": "inhibitor", "LCK": "Tyrosine-protein kinase Lck (LCK, Homo sapiens, UniProt P06239)", "LCK phosphorylated": "Tyrosine-protein kinase Lck, phosphorylated (LCK, Homo sapiens, UniProt P06239)"}
{"Structure (SMILES)": "O=C(Nc1cnn(-c2csc(C(=O)NC3COC3)c2)c1)Nc1ccccc1Cl", "target": "LCK", "concentration": "5 µM", "remaining activity [%]": 99.1}
{"Structure (SMILES)": "CC(C)(C)c1nc(-c2cccc(NS(=O)(=O)c3c(F)cccc3F)c2F)c(-c2ccnc(N)n2)s1", "target": "LCK", "technique": "radiometric", "concentration": "1 µM", "remaining activity [%]": 38}
{"Structure (SMILES)": "CCN(CC)c1ccc(C2=NNC(=O)CC2C)cc1[N+](=O)[O-] (stereo not drawn)", "target": "LCK", "concentration": "10 µM", "remaining activity [%]": 118}
{"Structure (SMILES)": "COc1cc(Nc2cnc(C#N)c(O[C@H](C)CN(C)C)n2)ncc1-c1cnn(C)c1", "target": "LCK", "technique": "radiometric", "concentration": "1 µM", "remaining activity [%]": 60}
{"Structure (SMILES)": "COc1cc2c(N3CCN(C(=O)Nc4ccc(OC(C)C)cc4)CC3)ncnc2cc1OCCCN1CCCCC1", "target": "LCK", "concentration": "0.5 µM", "remaining activity [%]": 87.1}
{"Structure (SMILES)": "CCCOc1ccc(OC)c(F)c1C(=O)c1ccc(C(=O)N[C@@H]2CNC[C@H]2NC(=O)c2ccc3[nH]ncc3c2)cc1", "target": "LCK phosphorylated", "concentration": "10 µM", "remaining activity [%]": 18}
{"Structure (SMILES)": "COc1cc2ncnc(Nc3cccc(Cl)c3)c2cc1OC", "target": "LCK", "concentration": "0.5 µM", "remaining activity [%]": 74.9}
{"Structure (SMILES)": "Nc1nc(Nc2ccccc2)sc1C(=O)c1c(F)cccc1F", "target": "LCK", "concentration": "10 µM", "remaining activity [%]": 49}
{"Structure (SMILES)": "Cc1ccc(NC(=O)c2ccc(C)c(C(F)(F)F)c2)cc1C#Cc1nn(C2CCC(O)CC2)c2ncnc(N)c12 (stereo not drawn)", "target": "LCK", "concentration": "10 µM", "remaining activity [%]": 0}
{"Structure (SMILES)": "Nc1ncnc2occ(-c3ccc(NC(=O)Nc4cc(C(F)(F)F)ccc4F)cc3)c12", "target": "LCK", "concentration": "20 µM", "remaining activity [%]": 0.1}
{"Structure (SMILES)": "Nc1nc(NC2CCCCC2)sc1C(=O)c1ccccc1", "target": "LCK", "concentration": "10 µM", "remaining activity [%]": 86}
{"Structure (SMILES)": "Cc1ccc(NC(=O)c2ccc(CN3CCN(C)CC3)cc2)cc1Nc1nccc(-c2cncc(-c3oncc3C)c2)n1", "target": "LCK", "concentration": "0.5 µM", "remaining activity [%]": "≤ 50"}
{"Structure (SMILES)": "Cn1c(=O)n(-c2ccc(C(C)(C)C#N)cc2)c2c3cc(-c4cnc5ccccc5c4)ccc3ncc21", "target": "LCK", "concentration": "10 µM", "remaining activity [%]": 54}
{"Structure (SMILES)": "CC(C)N(CCC(=O)c1ccc2ccccc2c1)Cc1ccccc1", "target": "LCK", "concentration": "0.5 µM", "remaining activity [%]": 98.9}
{"Structure (SMILES)": "Cc1cnc(NC2CCOCC2)nc1-n1cnc(C(=O)NC(CN)c2cc(F)cc(Cl)c2)c1 (stereo not drawn)", "target": "LCK phosphorylated", "technique": "radiometric", "concentration": "1 µM", "remaining activity [%]": 109}
{"Structure (SMILES)": "O=C1NC(=O)c2cc(Nc3ccc(F)cc3)c(Nc3ccc(F)cc3)cc21", "target": "LCK", "concentration": "0.5 µM", "remaining activity [%]": 98.4}
{"Structure (SMILES)": "Cc1ccc(C(=O)Nc2ccc(CN3CCN(C)CC3)c(C(F)(F)F)c2)cc1C#Cc1cnc2cccnn12", "target": "LCK", "concentration": "23.5 nM", "remaining activity [%]": 0.8}
{"Structure (SMILES)": "O=C1Nc2ccc(Cl)cc2C1=Cc1cc(Cl)c(O)c(Cl)c1", "target": "LCK", "concentration": "0.5 µM", "remaining activity [%]": 88.2}
{"Structure (SMILES)": "COc1cc(Cl)c(C(=O)N[C@@H](CN[C@H]2CC[C@@H](N)CC2)Cc2ccc(C#N)cc2)cc1-c1ccc(CN[C@H](C)c2ccc(C)cc2)o1", "target": "LCK", "concentration": "1 µM", "remaining activity [%]": 75}
{"Structure (SMILES)": "O=c1c2ccccc2[nH]c(=S)n1CCN1CCC(=C(c2ccc(F)cc2)c2ccc(F)cc2)CC1", "target": "LCK", "concentration": "0.5 µM", "remaining activity [%]": 99.5}
{"Structure (SMILES)": "Cc1[nH]c(/C=C2\\C(=O)Nc3ccc(F)cc32)c(C)c1C(=O)N[C@H]1CCN(C(=O)N(C)C)C1", "target": "LCK", "concentration": "0.1 µM", "remaining activity [%]": 87}
